Test results published in ChEMBL document CHEMBL1833801, “Natural daucane sesquiterpenes with antiproliferative and proapoptotic activity against human tumor cells” (Bioorg Med Chem, 2011).
pIC50: −log10 of the molar value. Calls of active or inactive are those of the source. No cut-off for these calls is given here.

What was measured:
[1] = tested on: HeLa; test: Cytotoxicity against human HeLa cells after 72 hrs by MTT assay; assay type: functional, cell-based
[2] = tested on: Jurkat; test: Cytotoxicity against human Jurkat cells after 72 hrs by MTT assay; assay type: functional, cell-based
[3] = tested on: K562; test: Cytotoxicity against human K562 cells after 72 hrs by MTT assay; assay type: functional, cell-based; conditions: K562, 72 h
[4] = Cytotoxicity against human RS4:11 cells after 72 hrs by MTT assay; assay type: functional, cell-based; conditions: RS4-11, 72 h
[5] = tested on: HL-60; test: Cytotoxicity against human HL60 cells after 72 hrs by MTT assay; assay type: functional, cell-based; conditions: HL-60, 72 h
[6] = tested on: A549; test: Cytotoxicity against human A549 cells after 72 hrs by MTT assay; assay type: functional, cell-based; conditions: A549, 72 h
[7] = Cytotoxicity against human SEM cells after 72 hrs by MTT assay; assay type: functional, cell-based
[8] = tested on: Jurkat; test: Induction of apoptosis in human Jurkat cells assessed as necrotic cells at 50 uM after 24 hrs by FITC-conjugated annexin V and propidium iodide staining-based flow cytometry relative to control; assay type: functional
Procedure, shortened: (§1)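 Jurkat cells exposed for 24 and 48 h, over a range of 1.25–100 µM, then co-stained with Annexin-V-FITC and propidium iodide. Read by flow cytometry, excitation 488 nm, emission 525 and 585 nm. Quadrants scored as A+/PI− (early apoptotic) and A+/PI+ (late apoptotic), compared with untreated cells. Mean ± SEM of three independent experiments.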

[9] = tested on: Jurkat; test: Induction of apoptosis in human Jurkat cells assessed as necrotic cells at 50 uM after 48 hrs by FITC-conjugated annexin V and propidium iodide staining-based flow cytometry relative to control; assay type: functional; procedure, shortened: as §1
[10] = tested on: Jurkat; test: Cell cycle arrest in human Jurkat cells assessed as accumulation at G1 phase at 50 uM after 48 hrs using propidium iodide staining by flow cytometry; assay type: functional, cell-based
Procedure, shortened: (§2)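 Exponentially growing Jurkat cells, 2.5×10^5, exposed to 1.25–100 µM for 48 h. Cells fixed in ice-cold 70% ethanol, lysed in buffer with RNase A and 0.1% Triton X-100, stained with propidium iodide. Cell-cycle phases read by flow cytometry. Mean ± SEM of three independent experiments; two-sided Student's t test against control.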

[11] = tested on: PBL; test: Cytotoxicity against human PBL after 72 hrs by MTT assay; assay type: cell-based
Procedure, shortened: (§3)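 PBL from healthy donors separated on a density gradient, washed, held at 1.0×10^6 cells/mL in RPMI-1640 with 10% FCS overnight. Non-adherent cells resuspended at 5×10^5 cells/mL. Stimulated cultures received 2.5 µg/mL PHA; resting cultures had none. Compound at several concentrations for 72 h, viability by MTT, IC50 taken. Mean ± SEM of three experiments.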

[12] = tested on: Jurkat; test: Induction of apoptosis in human Jurkat cells assessed as early apoptotic cells at 50 uM after 24 hrs by FITC-conjugated annexin V and propidium iodide staining-based flow cytometry relative to control; assay type: functional; procedure, shortened: as §1
[13] = tested on: Jurkat; test: Induction of apoptosis in human Jurkat cells assessed as increase in late apoptotic cells after 24 hrs by FITC-conjugated annexin V and propidium iodide staining-based flow cytometry; assay type: functional, cell-based; procedure, shortened: as §1
[14] = tested on: Jurkat; test: Induction of apoptosis in human Jurkat cells assessed as viable cells at 50 uM after 24 hrs by FITC-conjugated annexin V and propidium iodide staining-based flow cytometry relative to control; assay type: functional; conditions: read-out: Activity; procedure, shortened: as §1
[15] = tested on: Jurkat; test: Induction of apoptosis in human Jurkat cells assessed as late apoptotic cells at 50 uM after 24 hrs by FITC-conjugated annexin V and propidium iodide staining-based flow cytometry relative to control; assay type: functional; procedure, shortened: as §1
[16] = tested on: Jurkat; test: Cell cycle arrest in human Jurkat cells assessed as accumulation at G1 phase after 48 hrs using propidium iodide staining by flow cytometry; assay type: functional, cell-based; procedure, shortened: as §2
[17] = tested on: Jurkat; test: Induction of apoptosis in human Jurkat cells assessed as late apoptotic cells at 50 uM after 48 hrs by FITC-conjugated annexin V and propidium iodide staining-based flow cytometry relative to control; assay type: functional; procedure, shortened: as §1
[18] = tested on: PBL; test: Cytotoxicity against PHA-stimulated human PBL after 72 hrs by MTT assay; assay type: cell-based; procedure, shortened: as §3
[19] = tested on: Jurkat; test: Cytotoxicity against human Jurkat cells assessed as cell viability at 50 uM after 48 hrs by MTT assay in presence of 100 uM pan-caspase inhibitor z-VAD; assay type: functional
Procedure, shortened: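 Jurkat cells exposed to compound for 48 h with or without 100 µM of the pan-caspase inhibitor z-VAD.fmk. Percent viability read by MTT. Mean ± SEM.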

[20] = tested on: Jurkat; test: Induction of apoptosis in human Jurkat cells assessed as DNA fragmentation at 25 to 50 uM after 48 hrs by agarose gel electrophoresis; assay type: functional, cell-based
Procedure, shortened: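 Genomic DNA taken from treated Jurkat cells by salting out after 48 h. 1 µg run on 1.5% agarose in TAE at 50 V for 6 h. Gel stained with ethidium bromide and imaged under UV light.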

[21] = tested on: Jurkat; test: Induction of apoptosis in human Jurkat cells assessed as viable cells at 50 uM after 48 hrs by FITC-conjugated annexin V and propidium iodide staining-based flow cytometry relative to control; assay type: functional; conditions: read-out: Activity; procedure, shortened: as §1
[22] = tested on: Jurkat; test: Induction of apoptosis in human Jurkat cells assessed as early apoptotic cells at 50 uM after 48 hrs by FITC-conjugated annexin V and propidium iodide staining-based flow cytometry relative to control; assay type: functional; procedure, shortened: as §1
[23] = tested on: Jurkat; test: Cell cycle arrest in human Jurkat cells assessed as decrease in S phase phase after 48 hrs using propidium iodide staining by flow cytometry; assay type: functional, cell-based; procedure, shortened: as §2
[24] = tested on: Jurkat; test: Cell cycle arrest in human Jurkat cells assessed as accumulation at G2/M phase after 48 hrs using propidium iodide staining by flow cytometry; assay type: functional, cell-based; procedure, shortened: as §2
[25] = tested on: Jurkat; test: Cell cycle arrest in human Jurkat cells assessed as decrease in G1 phase phase after 48 hrs using propidium iodide staining by flow cytometry; assay type: functional, cell-based; procedure, shortened: as §2

| Structure (SMILES) | pIC50 [1] | pIC50 [2] | pIC50 [3] | pIC50 [4] | pIC50 [5] | pIC50 [6] | pIC50 [7] | also measured |
| --- | --- | --- | --- | --- | --- | --- | --- | --- |
| C/C=C(\C)C(=O)O[C@H]1C[C@@]2(C)O[C@H]2[C@@H](OC(C)=O)[C@@]2(C)CC[C@@](O)(C(C)C)[C@H]12 | < 4.00 | < 4.00 | < 4.00 | < 4.00 | < 4.00 | < 4.00 | < 4.00 | – |
| COc1ccc(C(=O)O[C@H]2CC(C)=C[C@H](OC(C)=O)[C@@]3(C)[C@@H](OC(C)=O)C[C@@](O)(C(C)C)[C@H]23)cc1 | 4.84 | 5.48 | 4.40 | 5.55 | 4.95 | 4.63 | 4.82 | Activity [8]: 16%; Activity [9]: 27.8%; Activity [10]: inactive; pIC50 [11]: 5.18; Activity [12]: 5.8%; Activity [13]: Dose-dependent effect; viability at 50 µM [14]: 36.5%; Activity [15]: 41.7%; Activity [16]: Active; Activity [17]: 67.4%; pIC50 [18]: 5.03; Activity [19]: 13%; Activity [20]: inactive; viability at 50 µM [21]: 4.7%; Activity [22]: 0.1% |
| COc1ccc(C(=O)O[C@@H]2C=C(C)CC[C@]3(O)[C@H](C(C)C)CC(=O)[C@]23C)cc1 [SIOL ANISATE] | < 4.00 | < 4.00 | < 4.00 | < 4.00 | < 4.00 | < 4.00 | 4.62 | – |
| COc1ccc(C(=O)OCC2=CC[C@@]3(C)CCC(C(C)C)=C3CC2)cc1 | < 4.00 | 4.59 | 4.17 | 4.36 | 4.51 | < 4.00 | 4.59 | – |
| C=C1C[C@H](OC(=O)c2ccc(O)cc2)[C@@H]2[C@](C)(CC[C@@]2(O)C(C)C)C[C@@H]1O | < 4.00 | 4.26 | < 4.00 | 4.54 | 4.36 | < 4.00 | 4.46 | – |
| COc1ccc(C(=O)O[C@H]2C=C(C)C(=O)C[C@@]3(C)CC[C@@](O)(C(C)C)[C@H]23)cc1 | 4.53 | 4.39 | < 4.00 | 4.54 | 4.41 | 4.50 | 4.55 | – |
| COc1ccc(C(=O)O[C@H]2CC(C)=C[C@H](OC(C)=O)[C@]3(C)[C@@H]2[C@](O)(C(C)C)C[C@@H]3O)cc1 | 4.28 | 5.04 | 4.15 | 4.57 | 4.83 | < 4.00 | 4.58 | Activity [10]: inactive; pIC50 [11]: 4.52; Activity [13]: Dose-dependent effect; Activity [16]: Active; pIC50 [18]: 4.47 |
| COc1ccc(C(=O)OCC2=CC[C@@]3(C)CC[C@]4(C(C)C)O[C@]34CC2)cc1 | < 4.00 | < 4.00 | < 4.00 | 4.22 | < 4.00 | < 4.00 | 4.08 | – |
| COc1ccc(C(=O)O[C@H]2CC(C)=C[C@H](O)[C@@]3(C)[C@@H](OC(C)=O)C[C@@](O)(C(C)C)[C@H]23)cc1 | 4.28 | 5.23 | 4.32 | 4.46 | 4.64 | 4.10 | 4.74 | Activity [23]: Active; pIC50 [11]: 4.69; Activity [13]: Dose-dependent effect; Activity [24]: Dose-dependent effect; pIC50 [18]: 4.57; Activity [25]: Active |
| COc1ccc(C(=O)O[C@H]2CC(C)=CC[C@@]3(C)CC[C@@](O)(C(C)C)[C@H]23)cc1 [FERUTIDIN] | < 4.00 | 4.52 | 4.17 | 4.75 | 4.70 | 4.50 | 4.74 | – |
| COc1ccc(C(=O)O[C@H]2CC(C)=C[C@@H](OC(C)=O)[C@@]3(C)[C@@H](OC(C)=O)C[C@@](O)(C(C)C)[C@H]23)cc1 | < 4.00 | 4.21 | < 4.00 | 4.37 | 4.08 | < 4.00 | 4.48 | – |
| COc1ccc(C(=O)O[C@H]2CC(C)=C[C@@H](O)[C@@]3(C)[C@@H](OC(C)=O)C[C@@](O)(C(C)C)[C@H]23)cc1 | < 4.00 | 4.47 | 4.07 | 4.15 | 4.62 | < 4.00 | < 4.00 | – |
| CC1=C[C@H](OC(=O)c2ccc(O)cc2)[C@@H]2[C@](C)(CC[C@@]2(O)C(C)C)CC1=O | 4.58 | 4.39 | < 4.00 | 4.55 | 4.08 | 4.84 | 4.61 | – |
| CC1=CC[C@]2(C)[C@@H]([C@@H](OC(=O)c3ccc(O)cc3)C1)[C@](O)(C(C)C)C[C@@H]2O | 4.25 | 4.39 | 4.02 | 4.48 | 5.46 | 4.08 | 4.65 | – |
